Data from ChEMBL document CHEMBL5370635, “Structure-Based Design and Synthesis of Potent and Selective KRAS G12D Inhibitors” (ACS Med Chem Lett, 2023).

How the values were obtained:
GTPase KRas [1] = target: T1, GTPase KRas (Homo sapiens, UniProt P01116, G12D); assay: Inhibition of KRAS G12D mutant in human ASPC1 cells assessed as reduction in ERK phosphorylation measured after 4 hrs by HTRF assay; assay type: cell-based
GTPase KRas [2] = target: T2, GTPase KRas (Homo sapiens, UniProt P01116); assay: (§1) Inhibition of wild-type GDP-bound biotinylated-KRAS (unknown origin) assessed as suppression of SOS1-mediated nucleotide exchange by measuring reduction in KRAS-RAF RBD complex formation preincubated for 60 mins followed by SOS1 addition and further incubated for 60 mins and subsequent addition of KRAS-RAF RBD mixture measured after 30 to 60 mins by FRET assay
GTPase KRas [3] = target: T2, GTPase KRas; assay: Thermal stabilization of wild-type GDP-bound KRAS (1 to 169 residues) (unknown origin) assessed as melting temperature incubated for 1 hrs by differential scanning fluorimetry assay
GTPase KRas [4] = target: T1, GTPase KRas; assay: as §1, with “of” for “of wild-type”, “biotinylated-KRAS G12D mutant (1 to 169 residues)” for “biotinylated-KRAS”, “KRAS G12D mutant-RAF” for “KRAS-RAF”
[5] = system: GTPase KRas (Homo sapiens), P01116 [G12D]; assay: Thermal stabilization of GDP-bound KRAS G12D mutant (1 to 169 residues) (unknown origin) assessed as melting temperature incubated for 1 hrs by differential scanning fluorimetry assay
Homo sapiens = species on record: Homo sapiens; assay: Selectivity ratio of IC50 for wild-type GDP-bound biotinylated-KRAS (unknown origin) to IC50 for GDP-bound biotinylated-KRAS G12D mutant (1 to 169 residues) (unknown origin)
ASPC1 [6] = assay: Antitumor activity against human ASPC1 cells xenografted in mouse assessed as tumor regression at 20 mg/kg bid for 28 days relative to control; assay type: functional; settings: time 28 day
Method in brief: (§2)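 Mice bearing AsPC-1 (KRAS G12D pancreatic ductal adenocarcinoma) xenografts were given repeated twice-daily doses of 3, 10 or 20 mg/kg alongside a vehicle control group, with n = 8 per group. Tumor growth inhibition or regression was assessed against vehicle, with body weight also tracked. Group means were reported with SEM, and P values were calculated versus vehicle.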

ASPC1 [7] = assay: Antitumor activity against human ASPC1 cells xenografted in mouse assessed as inhibition of tumor growth at 3 mg/kg bid for 28 days relative to control; assay type: functional; settings: ASPC1, 672 h, time 28 day, read-out: TGI; method in brief: as §2
HPAC = assay: Antiproliferative activity against human HPAC cells assessed as reduction in cell viability measured after 5 days by Cell-Titer Glo assay; assay type: functional, cell-based; settings: 120 h
[8] = Toxicity in human ASPC1 cell xenografted mouse at 3 to 20 mg/kg bid administered for 28 days; assay type: organism-based; settings: in vivo, 672 h, dose 3-20 mg/kg, time 28 day
Method in brief: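 Mice bearing AsPC-1 KRAS G12D PDAC xenografts dosed BID at 3, 10 or 20 mg/kg alongside a vehicle control group. Body weight change tracked over the treatment period together with tumour growth. Group means, n = 8, with SEM.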

SK-LU-1 = assay: Antiproliferative activity against human SK-LU-1 cells assessed as reduction in cell viability measured after 5 days by Cell-Titer Glo assay; assay type: functional, cell-based; settings: SK-LU-1, 120 h
[9] = Antiproliferative activity against RAS initiative wild-type cells assessed as reduction in cell viability after 5 days of treatment by Cell-Titer Glo assay; assay type: functional, cell-based; settings: Homo sapiens, 120 h
[10] = Antiproliferative activity against human Panc 04.03 cells assessed as reduction in cell viability measured after 5 days by Cell-Titer Glo assay; assay type: functional, cell-based; settings: Panc 04.03, 120 h
AGS = assay: Antiproliferative activity against human AGS cells assessed as reduction in cell viability measured after 5 days by Cell-Titer Glo assay; assay type: functional, cell-based; settings: 120 h
ASPC1 [11] = assay: Antitumor activity against human ASPC1 cells xenografted in mouse assessed as inhibition of tumor growth at 10 mg/kg bid for 28 days relative to control; assay type: functional; settings: ASPC1, 672 h, time 28 day, read-out: TGI; method in brief: as §2
[12] = Antiproliferative activity against human SNU-1033 cells assessed as reduction in cell viability measured after 5 days by Cell-Titer Glo assay; assay type: functional, cell-based; settings: SNU-1033, 120 h
[13] = Antiproliferative activity against human GP2d cells assessed as reduction in cell viability measured after 5 days by Cell-Titer Glo assay; assay type: functional, cell-based; settings: 120 h
[14] = Selectivity ratio of IC50 for RAS initiative wild-type cells to IC50 for RAS initiative G12D cells; assay type: functional
ASPC1 [15] = assay: Antiproliferative activity against human ASPC1 cells assessed as reduction in cell viability measured after 5 days by Cell-Titer Glo assay; assay type: functional, cell-based; settings: ASPC1, 120 h
Method in brief: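 AsPC-1 PDAC cells (KRAS G12D) grown in three-dimensional culture; viability read by Cell-Titer Glo luminescence.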

[16] = Antiproliferative activity against RAS initiative G12D cells assessed as reduction in cell viability after 5 days of treatment by Cell-Titer Glo assay; assay type: functional, cell-based; settings: Homo sapiens, 120 h
HPAF-II = assay: Antiproliferative activity against human HPAF-II cells assessed as reduction in cell viability measured after 5 days by Cell-Titer Glo assay; assay type: functional, cell-based; settings: 120 h
LS-513 = assay: Antiproliferative activity against human LS-513 cells assessed as reduction in cell viability measured after 5 days by Cell-Titer Glo assay; assay type: functional, cell-based; settings: LS-513, 120 h
ASPC1 [17] = assay: Antitumor activity against human ASPC1 cells xenografted in mouse assessed as inhibition of tumor growth at 20 mg/kg bid for 28 days relative to control; assay type: functional; parameters: scale not given: the % may be the effect or the level left; settings: time 28 day; method in brief: as §2

Compound	IC50 (GTPase KRas [1]) [nM]	IC50 (GTPase KRas [2]) [nM]	ΔTm (GTPase KRas [3]) [°C]	IC50 (GTPase KRas [4]) [nM]	ΔTm [5] [°C]	also measured
Nc1nc2c(-c3c(Cl)cc4c(N5C[C@H]6CC[C@@H](C5)N6)nc(OC[C@@]56CCCN5C[C@H](F)C6)nc4c3F)ccc(F)c2s1	149	39.6	7.2	3.8	14.7	
Cc1cc(N)nc(-c2c(Cl)cc3c(N4CCNC[C@@H]4C)nc(OC[C@@H]4CCCN4C)nc3c2F)c1C(F)(F)F	> 10000	> 1000	1.4	76.9	2.6	
Nc1cc2ccccc2c(-c2c(Cl)cc3c(N4C[C@H]5CC[C@@H](C4)N5)nc(OC[C@@]45CCCN4C[C@H](F)C5)nc3c2F)n1	2970	> 1000	0.8	12.8	4.3	
CN1CCC[C@H]1COc1nc(N2C[C@H]3CC[C@@H](C2)N3)c2cc(Cl)c(-c3ccc(F)c4sc(N)c(C#N)c34)c(F)c2n1	138	17	10.3	1.3	17.1	
N#Cc1c(N)sc2c(F)ccc(-c3cc4nc(OC[C@@]56CCCN5C[C@H](F)C6)nc(N5C[C@H]6CC[C@@H](C5)N6)c4cc3Cl)c12	42.9	11.6	9.4	1.5	16	
Cc1cc(N)nc(-c2c(Cl)cc3c(N4C[C@H]5CC[C@@H](C4)N5)nc(OC[C@@]45CCCN4C[C@H](F)C5)nc3c2F)c1C(F)(F)F	89.9	153	5.2	2.1	11.7	
Cc1cc(N)nc(-c2c(Cl)cc3c(N4C[C@H]5CC[C@@H](C4)N5)nc(OCC45CCCN4CCC5)nc3c2F)c1C(F)(F)F	928	214	4.6	2.1	10.9	
N#Cc1c(N)sc2c(F)ccc(-c3c(Cl)cc4c(N5C[C@H]6CC[C@@H](C5)N6)ncnc4c3F)c12	1080	> 1000	3.7	5.32	7.4	Ratio IC50 (Homo sapiens): 188
N#Cc1c(N)sc2c(F)ccc(-c3c(C(F)(F)F)cc4c(N5C[C@H]6CC[C@@H](C5)N6)nc(OC[C@@]56CCCN5C[C@H](F)C6)nc4c3F)c12	2.1	3.9	8.3	0.86	20.8	Activity (ASPC1 [6]): 54%; inhibition in vivo at 3 mg/kg (ASPC1 [7]): 51%; IC50 (HPAC): 1.8 nM; Activity [8]: Non-Toxic; IC50 (SK-LU-1): 0.5 nM; IC50 [9]: 978 nM; IC50 [10]: 10.6 nM; IC50 (AGS): 0.7 nM; inhibition in vivo at 10 mg/kg (ASPC1 [11]): 77%; IC50 [12]: 623 nM; IC50 [13]: 0.2 nM; Ratio IC50 [14]: >100; IC50 (ASPC1 [15]): 3.5 nM; IC50 [16]: 5.8 nM; IC50 (HPAF-II): 7.2 nM; IC50 (LS-513): 2 nM
N#Cc1c(N)sc2c(F)ccc(-c3c(Cl)cc4c(N5C[C@H]6CC[C@@H](C5)N6)nc(OC[C@@]56CCCN5C[C@H](F)C6)nc4c3F)c12	4.3	4.2	13.4	0.98	20.2	IC50 (HPAC): 3.4 nM; IC50 (SK-LU-1): 1.4 nM; IC50 [9]: 3440 nM; IC50 [10]: 58.6 nM; IC50 (AGS): 1.2 nM; IC50 [12]: 1890 nM; IC50 [13]: 0.2 nM; Ratio IC50 [14]: >100; IC50 (ASPC1 [15]): 15.1 nM; IC50 [16]: 33.4 nM; IC50 (HPAF-II): 14.2 nM; IC50 (LS-513): 7.5 nM
C#Cc1c(F)ccc2cc(O)cc(-c3ncc4c(N5C[C@H]6CC[C@@H](C5)N6)nc(OC[C@@]56CCCN5C[C@H](F)C6)nc4c3F)c12 [MRTX-1133]						inhibition in vivo at 3 mg/kg (ASPC1 [7]): 61%; IC50 (HPAC): 4.2 nM; Activity [8]: Non-Toxic; IC50 (SK-LU-1): 2.7 nM; IC50 [9]: 6470 nM; IC50 [10]: 27.6 nM; IC50 (AGS): 3.2 nM; inhibition in vivo at 10 mg/kg (ASPC1 [11]): 83%; IC50 [12]: 4980 nM; IC50 [13]: 0.4 nM; Ratio IC50 [14]: >100; IC50 (ASPC1 [15]): 11 nM; IC50 [16]: 16.4 nM; IC50 (HPAF-II): 14.9 nM; Activity (ASPC1 [17]): 94%; IC50 (LS-513): 8.1 nM
Cc1cc(N)nc(-c2c(Cl)cc3c(N4C[C@H]5CC[C@@H](C4)N5)nc(OC[C@@H]4CCCN4C)nc3c2F)c1C(F)(F)F	941	> 1000	1.9	3.5	7.3	Ratio IC50 (Homo sapiens): > 286
Nc1cc2cccc(F)c2c(-c2c(Cl)cc3c(N4C[C@H]5CC[C@@H](C4)N5)nc(OC[C@@]45CCCN4C[C@H](F)C5)nc3c2F)n1	1030	> 1000	2.2	6	7.4	
N#Cc1c(N)sc2c(F)ccc(-c3c(Cl)cc4c(N5C[C@H]6CC[C@@H](C5)N6)nc(OCC5(CN6CC[C@@H](F)C6)CC5)nc4c3F)c12	30	9.2	12	1	17.8	
